BaF3 tox: counter-screen for JAK2V617F inhibitors: parental Ba/F3 viability inhibitors; AID 1486; inhibition, % at 5.6 µM; 220,000 tested, 1.1% active; CellTiter-Glo ATP luminescence;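 active = inhibition above a per-campaign cutoff, the mean inhibition of all tested compounds plus 3 SD, cut at about 27% in these data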;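 note: 0% = DMSO wells and 100% = JAK Inhibitor I control wells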
MT stabilizer: microtubule stabilizers in HeLa cells. HeLa tubulin immunostaining HCS, 24 h; share of cells brighter than vehicle mean+2SD. % tubulin-high responders, % at 10 µM. 200,000 tested, 0.83% active;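 active = plate Z-score above 3 for both tubulin-high and condensed-nucleus cell shares, with cell loss under 80%, at 10 µM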;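 note: anti alpha tubulin signal scored within the nucleus-defined area of each cell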
APP transl inh: APP translation inhibition | SH-SY5Y APP 5'UTR-luciferase reporter, luminescence | inhibition, % at 2 µM | 190,000 tested, 0.82% active;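 active = inhibition above a set limit, derived from the sample mean plus 3 SD, cut at about 45% in these data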
L major viab: Leishmania major promastigote growth inhibition | inhibition, % at 10 µM | Leishmania major promastigotes, resazurin fluorescence viability | 200,000 tested, 9% active; in the data active = inhibition above about 50%;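 note: promastigotes grown with compound for 44 hours at 28 °C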
b-catenin transl: modulators of beta-catenin nuclear translocation | HeLa beta-catenin nuclear translocation, immunofluorescence imaging | nuclear translocation activity, % at 5 µM | 190,000 tested, 0.3% active;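 active = nuclear translocation activity above 50% at 5 µM, with a well cell count of 50 or more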;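 note: per-cell ratio of nuclear to cytoplasmic median beta-catenin stain intensity; plate controls were DMSO negative control for no effect and GSK-3 inhibitor IX positive control for full effect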
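Test system: human HeLa cells, native beta-catenin. Compound dosing: 5 µM primary single dose, 0.1% DMSO, 0.02–20 µM confirmation series. Incubation: compound exposure 24 h at 37°C. Detection: beta-catenin immunostaining with DAPI counterstain, 20x imaging, 6 fields/well. Read-out basis: Nuclear/cytoplasmic beta-catenin signal ratio, % activation.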
Ba/F3 V617F tox: loss of viability in JAK2V617F-driven Ba/F3 cells; 220,000 tested, 1.1% active; Ba/F3 EpoR-JAK2V617F viability, ATP luminescence; inhibition, % at 5.6 µM;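 active = inhibition above the campaign mean plus 3 SD over all tested compounds, cut at about 24% in these data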;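 note: cytokine-independent growth of Ba/F3 cells driven by EpoR plus mutant JAK2; 0% = DMSO-treated cells and 100% = JAK inhibitor I control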
An asterisk follows results filed as active; . = no result shown. This is a sample that favours compounds with a hit; in the whole collection about 9.6% have one here.

SMILES	BaF3 tox	MT stabilizer	APP transl inh	L major viab	b-catenin transl	Ba/F3 V617F tox
CCOc1ccc2nc(C)cc(Nc3ccc4c(c3)OCCO4)c2c1	7	2	2	101*	-3	9
O=C1N/C(=N\N=C\c2cccs2)SC1Cc1cccc(Cl)c1 (centres undefined)	3	22*	5	5	25	-2
COc1ccc(C2c3c4c(n(C)c3CCN2C)CCN(C)C4c2ccc(OC)cc2)cc1 (centres undefined)	6	4	-12	3	-4	2
O=C(N/N=C/c1ccc(Cl)cc1Cl)Nc1ccccc1	0	19*	-10	-4	10	-5
Cc1ccc(-n2c(C)cc(C(=O)COc3c(CO)cc(F)cc3CO)c2C)cc1C	3	5	-3	19	2	5
CN1CCN(S(=O)(=O)c2ccc(Br)c3nsnc23)CC1	0	2	-8	-4	-4	-3
O=c1c(Oc2ccccc2Br)c(C(F)(F)F)oc2c(CN3CCCC3)c(O)ccc12	4	1	-2	86*	-3	-2
Cc1cc(OCC(=O)c2ccc(F)cc2)ccc1N1C(=O)CCC1=O	-2	2	-9	-5	.	-5
Clc1ccc2c(c1)C(N1CCNCC1)Cc1ccccc1S2 (centres undefined)	8	67	4	100*	-6	8
OC(COCc1cccs1)CN1CCN(c2cccc(C(F)(F)F)c2)CC1 (centres undefined)	7	3	10	84*	-1	0
Cc1ccc(NC(=O)/C=C/c2ccco2)nc1	82*	4	89*	0	146*	85*
O=C1C(Nc2cccc(O)c2)=C(N2CCCCC2)C(=O)c2ccccc21	99*	2	-5	98*	0	87*
CC(=O)N1N=C2/C(=C/c3ccccc3)CCCC2C1c1ccccc1 (centres undefined)	0	4	12	97*	-1	-5
CCc1ccc(/C=N/n2c(C)cc(C)c(C#N)c2=O)cc1	7	2	5	39	0	0
COc1ccc(OC)c(NC(=O)c2ccc(CN(c3cc(Cl)ccc3C)S(=O)(=O)c3ccccc3)cc2)c1	3	6	0	-1	-3	1
Cc1ccc2[nH]c3c(N4CCN(Cc5ccccc5)CC4)ncnc3c2c1	25	5	-9	57*	-4	1
CCN(CC)CCOc1ccc(Br)cc1	2	4	1	0	-2	0
O=C(NNC(=O)c1cc(-c2cccnc2)nc2ccccc12)Nc1ccc(Cl)cc1	21	4	-21	15	-2	8
CN1CCN(CCCNC(=O)c2ccc(/C=C3\Sc4ccccc4N(Cc4ccccc4F)C3=O)cc2)CC1	10	2	-1	100*	0	5
COc1cc(C2=NOC(C(=O)NCc3ccco3)C2)cc(OC)c1OC (centres undefined)	51*	23*	6	-2	60*	43*
O=C(NCC1CCCO1)C(c1ccncc1)N(Cc1cccs1)C(=O)Cn1nnc(-c2ccc(F)cc2)n1 (centres undefined)	-1	3	48*	16	-1	-4
Cc1ccc(S(=O)(=O)CCN2CCC(n3cccc3)CC2)cc1	0	.	.	.	0	-7
COc1ccc(S(=O)(=O)N2CCN(C)CC2)cc1Br	0	2	19	0	-7	1
O=C(CN1CCOCC1)N(c1ccccc1)c1ccc2ccccc2c1	8	5	-7	6	-8	-1
CC(NC(=S)Nc1cccc(F)c1)C(c1cccs1)N1CCOCC1 (centres undefined)	-1	.	.	.	-1	-2
SMILES	BaF3 tox	MT stabilizer	APP transl inh	L major viab	b-catenin transl	Ba/F3 V617F tox
O=C(O)c1ccc(N2C(=O)CC(N3CCC(c4nc5ccccc5[nH]4)CC3)C2=O)cc1 (centres undefined)	8	2	13	10	0	1
CCCCNC(=S)Nc1ccc([N+](=O)[O-])cc1	6	3	12	49	2	1
CCCC(O)(CCN1CCCCC1)c1ccc(OCC)cc1 (centres undefined)	7	5	6	77*	0	-1
Cc1nc(-c2ccccc2)sc1C1(C)CC(c2ccc(C#N)cc2)=NO1 (centres undefined)	.	.	.	.	-2	.
COc1cc(CN2CCCC(CO)(Cc3ccccc3C)C2)cc2c1OCO2 (centres undefined)	4	2	-8	69*	-1	3
CCCn1c(SCC(=O)N2N=C3/C(=C/c4ccc(OC)cc4)CCCC3C2c2ccc(OC)cc2)n[nH]c1=O (centres undefined)	3	2	-9	92*	-1	-2
O=C(c1ccc(Cl)cc1)N1CCN(c2ccnc3cc(Cl)ccc23)CC1	5	3	-16	66*	0	4
Cc1cc(N2CCOCC2)nc2ccc(NC(=O)CCC(=O)N3CCCCC3)cc12	-1	4	-8	2	2	-4

Screening data: PubChem, several laboratories
